# In publication PMC10258837 (Journal of the American Chemical Society, 2021):
# What was measured:
# Mur21 [1] = assay: amino acid-dependent ATP-PPi exchange, Mur21; format: biochemical, Streptomyces sp. NRRL 30471; conditions: amino acid-dependent ATP-PPi exchange assay; MBP fusion
# VioC = VioC hydroxylation; format: biochemical, Streptomyces sp. strain ATCC11861; conditions: free L-Arg; experimental control
# AnpI = AnpI substrate test; format: biochemical, Streptomyces lavendulae subsp. lavendulae strain NRRL B-2775; conditions: free (not T domain-bound) substrate
# Mur15 [2] = target: T1, Mur15 (Streptomyces sp. NRRL 30471, UniProt F2WUC7); assay: Mur15 substrate scope; format: biochemical; conditions: for Mur15-catalyzed hydroxylation of free amino acid: LC-MS with authentic hydroxylated standards; for Mur15-catalyzed hydroxylation (substrate conversion): Fe2+, αKG and O2, LC-MS
# Procedure, shortened: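 Mur15 incubated with Fe2+, αKG and O2 plus either a muraymycin substrate purified from Streptomyces sp. NRRL 30475 or a synthetic deaminoribose analogue. Reactions analysed by HPLC against a control without enzyme. Product identity checked by co-injection with authentic hydroxylated standard.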
# SlAnpD(AT) = assay: amino acid-dependent ATP-PPi exchange, SlAnpD; format: biochemical, Streptomyces lavendulae subsp. lavendulae strain NRRL B-2775; conditions: amino acid-dependent ATP-PPi exchange assay; truncated, lacking the C domain
# Mur16 = conditions: cited from earlier work
# AnpF orthologs = assay: amino acid-dependent ATP-PPi exchange, AnpF orthologs; format: biochemical; conditions: amino acid-dependent ATP-PPi exchange assay
# AnpE orthologs [3] = assay: amino acid-dependent ATP-PPi exchange, AnpE orthologs; format: biochemical; conditions: amino acid-dependent ATP-PPi exchange assay
# Mur27 = assay: amino acid-dependent ATP-PPi exchange, Mur27; format: biochemical, Streptomyces sp. NRRL 30471; conditions: amino acid-dependent ATP-PPi exchange assay; MBP fusion
# SadA = conditions: cited from earlier work
# any NRPS = conditions: [14C]NaHCO3; Figure S10
# Mur15 [4] = target: T1, Mur15; assay: Mur15 single-substrate kinetic analysis and turnover; format: biochemical; conditions: for Km / kcat: single-substrate kinetic analysis with saturating αKG, Michaelis-Menten
# Procedure, shortened: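 Mur15 reaction with Fe2+, αKG and O2 as cofactor and cosubstrates. The native muraymycin substrate, purified from Streptomyces sp. NRRL 30475, is varied for single-substrate kinetics.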
# M. smegmatis = assay: anti-M. smegmatis activity; format: cell-based; conditions: 8 compared with 3; Table S3
# E. coli = assay: anti-E. coli activity; format: cell-based; conditions: 8 compared with 3; E. coli strain not stated; Table S3
# Mur12 = assay: T domain loading by SDS-PAGE with phosphor imaging, Mur12; format: biochemical, Streptomyces sp. NRRL 30471; conditions: 14C-labelled amino acid, CoA and Sfp
# holo-SlAnpD(AT) = assay: covalent modification by phosphor imaging, holo-SlAnpD; format: biochemical, Streptomyces lavendulae subsp. lavendulae strain NRRL B-2775; conditions: 14C-labelled amino acid; phosphor imaging of gels
# Mur21 [5] = assay: T domain loading by SDS-PAGE with phosphor imaging, Mur21; format: biochemical, Streptomyces sp. NRRL 30471; conditions: 14C-labelled amino acid, MBP fusion
# AnpE orthologs [6] = assay: covalent modification by phosphor imaging, AnpE orthologs; format: biochemical; conditions: 14C-labelled amino acid
# AnpF = assay: covalent modification by phosphor imaging, AnpF; format: biochemical; conditions: 14C-labelled amino acid
# Mur14 = assay: T domain loading by SDS-PAGE with phosphor imaging, Mur14; format: biochemical, Streptomyces sp. NRRL 30471; conditions: 14C-labelled amino acid; Mur27 with Mur14
compound,measurement,setting,value
"CC(C)[C@H](O)[C@H](N)C(=O)O [(2S,3S)-2, (2S,3S)-β-OH-Leu]",A domain activation of amino acid by Mur21,Mur21 [1],inactive
N=C(N)NCCC[C@H](N)C(=O)O [L-Arg],hydroxylation by VioC,VioC,shown to hydroxylate free L-Arg
same,conversion by AnpI,AnpI,1 was not detected
same,Mur15-catalyzed hydroxylation of free amino acid,Mur15 [2],no peaks corresponding to a hydroxylated product were detected
same,A domain specificity of SlAnpD(AT),SlAnpD(AT),high specificity
same,hydroxylation by Mur16,Mur16,did not hydroxylate L-Arg
N[C@@H](CS)C(=O)O [L-Cys],A domain activation by AnpF orthologs,AnpF orthologs,slight preference
N[C@@H](Cc1c[nH]cn1)C(=O)O [L-His],A domain activation by AnpF orthologs,AnpF orthologs,slight preference
CC[C@H](C)[C@H](N)C(=O)O [L-Ile],A domain activation by AnpF orthologs,AnpF orthologs,slight preference
same,A domain activation by AnpE orthologs,AnpE orthologs [3],very low activity
CC(C)C[C@H](N)C(=O)O [L-Leu],A domain activation by AnpF orthologs,AnpF orthologs,slight preference
same,A domain activation of amino acid by Mur21,Mur21 [1],preferential activity
same,A domain activation by AnpE orthologs,AnpE orthologs [3],highest activity
same,Mur15-catalyzed hydroxylation of free amino acid,Mur15 [2],no peaks corresponding to a hydroxylated product were detected
CSCC[C@H](N)C(=O)O [L-Met],A domain activation by AnpF orthologs,AnpF orthologs,slight preference
same,A domain activation by AnpE orthologs,AnpE orthologs [3],highest activity
N[C@@H](Cc1ccccc1)C(=O)O [L-Phe],A domain activation by AnpF orthologs,AnpF orthologs,slight preference
N[C@@H](Cc1c[nH]c2ccccc12)C(=O)O [L-Trp],A domain activation by AnpF orthologs,AnpF orthologs,no activity
CC(C)[C@H](N)C(=O)O [L-Val],A domain activation by AnpF orthologs,AnpF orthologs,slight preference
same,A domain activation by AnpE orthologs,AnpE orthologs [3],very low activity
same,A domain activation of amino acid by Mur27,Mur27,relatively low activity yet with modest specificity
CC(=O)N[C@@H](CC(C)C)C(=O)O [N-acetyl-L-Leu],conversion by SadA to hydroxylated product,SadA,"hydroxylated product with (2S,3R)-stereochemical configuration"
CC(C)C[C@H](NC(=O)CCC(=O)O)C(=O)O [N-succinyl-L-Leu],conversion by SadA to hydroxylated product,SadA,"hydroxylated product with (2S,3R)-stereochemical configuration"
O=[14C]([O-])O.[Na+] [[^14C]NaHCO3],radiolabelling of NRPS,any NRPS,inability to radiolabel any NRPS
"CO[C@H]1[C@H](O[C@H]([C@H]2O[C@@H](n3ccc(=O)[nH]c3=O)[C@H](O)[C@@H]2O)[C@H](NCCCNC(=O)[C@H](CC(C)C)NC(=O)[C@@H](NC(=O)N[C@H](C(=O)O)C(C)C)[C@@H]2CCN=C(N)N2)C(=O)O)O[C@H](CN)[C@H]1O [compound 3, muraymycin D1]",Km,Mur15 [4],600 ± 100 µM
same,kcat,Mur15 [4],0.167 ± 0.017 s⁻¹
same,total turnover number (TTN),"Mur15 [4]; with native substrate (3) or unnatural substrate (muraymycin B), estimated",≥ 800
same,Mur15-catalyzed hydroxylation (substrate conversion),Mur15 [2],a new peak with a mass corresponding to mono-hydroxylated 3
"CC(C)C[C@H](NC(=O)[C@@H](NC(=O)N[C@H](C(=O)O)C(C)C)[C@@H]1CCN=C(N)N1)C(=O)NCCCN[C@H](C(=O)O)[C@H](O[C@@H]1O[C@H](CN)[C@@H](O)[C@H]1O)[C@H]1O[C@@H](n2ccc(=O)[nH]c2=O)[C@H](O)[C@@H]1O [compound 4, muraymycin D2]",Mur15-catalyzed hydroxylation (substrate conversion),Mur15 [2],mono-hydroxylated
"CO[C@H]1[C@H](O[C@H]([C@H]2O[C@@H](n3ccc(=O)[nH]c3=O)[C@H](O)[C@@H]2O)[C@H](NCCCNC(=O)[C@@H](NC(=O)[C@@H](NC(=O)N[C@H](C(=O)O)C(C)C)[C@@H]2CCN=C(N)N2)[C@@H](O)C(C)C)C(=O)O)O[C@H](CN)[C@H]1O [compound 8, muraymycin C1]",effect of conversion of 3 to 8 on anti-M. smegmatis activity,M. smegmatis,minimal effect
same,effect of conversion of 3 to 8 on E. coli activity,E. coli,minimal effect
same,Mur15-catalyzed hydroxylation (substrate conversion),Mur15 [2],remained unchanged
"N=C(N)NCCC[C@H](NC(=O)NC(Cc1ccccc1)C(=O)O)C(=O)O (stereo partly drawn) [compound 11, L-Phe-(C=O)-L-Arg]",conversion by AnpI,AnpI,No product was observed
CO[C@H]1[C@H](O[C@H]([C@H]2O[C@@H](n3ccc(=O)[nH]c3=O)[C@H](O)[C@@H]2O)[C@H](NCCCNC(=O)[C@@H](NC(=O)[C@@H](NC(=O)N[C@H](C(=O)O)C(C)C)[C@@H]2CCN=C(N)N2)[C@@H](OC(=O)CCCCCCCCCCCCN(O)C(=N)N)C(C)C)C(=O)O)O[C@H](CN)[C@H]1O [muraymycin A1],Mur15-catalyzed hydroxylation (substrate conversion),Mur15 [2],mass consistent with a mono-hydroxylated product
CO[C@H]1[C@H](O[C@H]([C@H]2O[C@@H](n3ccc(=O)[nH]c3=O)[C@H](O)[C@@H]2O)[C@H](NCCCNC(=O)[C@@H](NC(=O)[C@@H](NC(=O)N[C@H](C(=O)O)C(C)C)[C@@H]2CCN=C(N)N2)[C@@H](OC(=O)CCCCCCC(C)C)C(C)C)C(=O)O)O[C@H](CN)[C@H]1O [muraymycin B2],Km,Mur15 [4],930 µM
same,kcat,Mur15 [4],0.108 ± 0.0083 s⁻¹
same,drop in catalytic efficiency when compared with 3,"Mur15 [4]; with respect to muraymycin B2, saturating αKG",~ 2 -fold
same,Mur15-catalyzed hydroxylation (substrate conversion),Mur15 [2],mass consistent with a mono-hydroxylated product
CO[C@H]1[C@H](O[C@H]([C@H]2O[C@@H](n3ccc(=O)[nH]c3=O)[C@H](O)[C@@H]2O)[C@H](NCCCNC(=O)[C@@H](NC(=O)[C@@H](NC(=O)N[C@H](C(=O)O)C(C)C)[C@@H]2CCN=C(N)N2)[C@@H](OC(=O)CCCCC(C)C)C(C)C)C(=O)O)O[C@H](CN)[C@H]1O [muraymycin B6],Mur15-catalyzed hydroxylation (substrate conversion),Mur15 [2],mass consistent with a mono-hydroxylated product
L-[^14C]Arg,loading of Mur12 T domain,Mur12,A faint band corresponding to the molecular weight of Mur12 was detected
same,covalent modification of holo-SlAnpD(AT),holo-SlAnpD(AT),covalently modified
L-[^14C]Leu,self-loading of Mur21,Mur21 [5],not observed
L-[^14C]Phe,covalent modification of AnpE orthologs,AnpE orthologs [6],covalent modification of the AnpE orthologs was detected
L-[^14C]Val,covalent modification of AnpF,AnpF,Covalent modification of AnpF was observed
same,loading of Mur14,Mur14,not observed
α-MAPI [compound 9],conversion by AnpI,AnpI,"Neither, however, were converted to a product"
